Source: PubChem BioAssay
CRFBP-R2 agonist – agonists of CRF-BP/CRF-R2 complex, primary screen, cell-based, HEK293, calcium dye fluorescence, uHTS; AID 588473, 2011; actives 0.46% (n = 350,000); calcium dye fluorescence (FLIPR); percent of saturating CRF peptide response; activation, % at 13.2 µM; CRF-binding protein / CRF receptor 2 complex (human);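 active means activation of at least 50%, plus an integration ratio under a set limit after plate pattern correction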;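 further: plate controls were neutral control wells without compound for no effect and CRF at EC100 for full effect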
Cardio protect – cardioprotection against H2O2-induced cell death, primary screen, uHTS, H9c2 cells, ATPLite luminescence | actives 0.63% (n = 360,000) | H9c2 cardiomyocytes, H2O2 injury protection, 2 h | protection from H2O2 cell death, % at 20 µM | AID 588492, 2011;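 active means compounds giving at least 50% protection of heart cells from peroxide-induced death in the single-dose screen, raw or plate-pattern-corrected value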;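 further: 0% = DMSO wells with peroxide and 100% = DMSO wells without peroxide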
CRFBP-R2 block – antagonists of CRF-BP/CRF-R2 complex, primary screen, cell-based, HEK293, calcium dye fluorescence, uHTS. CRF-induced calcium fluorescence. inhibition, % at 11.8 µM. actives 0.59% (n = 350,000). AID 588475, 2011;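 active means inhibition of the ligand-induced calcium signal above about 50% at the single tested concentration, limit read from the data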
beta cell repl – inducers of MIN6 beta-cell proliferation, primary screen, ATP luminescence, uHTS | MIN6 cells proliferation, ATPlite luminescence, 48 h; cells starved in 0.2% serum; 100% = growth in 10% serum | proliferation, % at 10 µM | actives 0.29% (n = 330,000) | AID 2380, 2010;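 active means compounds whose signal lies at least 3.5 SD above the mean of all wells on their plate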;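 further: 0% = DMSO-treated cells in low-serum medium and 100% = 10% serum control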
UCH37 inh – inhibitors of human UCH37 deubiquitinase, primary screen, biochemical, Ub-AMC cleavage, fluorescence; Ubiquitin carboxyl-terminal hydrolase isozyme L5 (Homo sapiens), Q9Y5K5; purified proteasome/UCH37; inhibition, % (concentration not given with the values); actives 0.33% (n = 330,000); AID 588478, 2011;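 active means mean inhibition over replicate wells above about 20%, limit read from the data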;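 further: 0% = compound-free wells with enzyme and 100% = wells lacking proteasome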
Target sequence (Q9Y5K5 whole entry, looked up): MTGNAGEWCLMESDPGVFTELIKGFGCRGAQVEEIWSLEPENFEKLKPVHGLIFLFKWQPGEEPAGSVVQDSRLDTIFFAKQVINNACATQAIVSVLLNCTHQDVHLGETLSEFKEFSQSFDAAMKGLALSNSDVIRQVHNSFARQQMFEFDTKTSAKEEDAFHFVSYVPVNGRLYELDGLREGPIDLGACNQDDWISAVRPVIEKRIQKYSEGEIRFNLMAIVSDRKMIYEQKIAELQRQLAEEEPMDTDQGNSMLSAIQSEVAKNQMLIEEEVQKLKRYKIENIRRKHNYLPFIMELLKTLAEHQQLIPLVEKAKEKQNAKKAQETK
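assay system = human UCH37 enzyme supplied as purified proteasome complex | amount = proteasome at 0.15 nM in the dispensed enzyme solution | schedule = 30 min compound-proteasome preincubation then 25 min substrate reaction, room temperature | measured by = fluorescence, ex 355 nm, em 460 nm | benchmarks = no-proteasome wells (full inhibition) and compound-free wells (no inhibition)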
iPSC survival up – enhancers of single-cell hiPSC survival, primary screen, ATPlite luminescence; survival enhancement, % at 20 µM; AID 602274, 2012; 100% = ROCK inhibitor wells, 0% = DMSO; actives 0.044% (n = 360,000); in the data active means survival enhancement above about 18%;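 further: cells exposed to compounds for 16 hours before the ATP read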
* hit, by the source's call; / = not tested or not shown. A selection: hits, their analogues and other compounds. The true share with any hit is near 2.1%.

SMILES | CRFBP-R2 agonist | Cardio protect | CRFBP-R2 block | beta cell repl | UCH37 inh | iPSC survival up
O=C(Cc1ccccc1)Nc1ccc2[nH]ncc2c1 | -3 | 1 | 2 | 1 | 1 | 2
CC(=NNC(=O)C1CC1c1ccccc1)c1cccc([N+](=O)[O-])c1 (stereo unspecified) | / | / | / | / | -3 | /
O=C(NN=C(CC(=O)c1cccs1)C(F)(F)F)c1ccncc1 | / | / | / | / | 9 | /
O=C(Cn1nc(CNc2ccc(Cl)cc2)[n+]2c1CCCCC2)c1ccc(Br)cc1 | -3 | -6 | 55* | 0 | 3 | -2
O=C(NN=Cc1cccc2ccccc12)c1cc(C2CC2)[nH]n1 | / | / | / | / | 3 | /
CCC(C)NS(=O)(=O)c1ccc(OCC(=O)NCc2ccccn2)cc1 (stereo unspecified) | 14 | 0 | 51* | 0 | 1 | 2
CCOC(=O)c1sc(NC(=O)c2cccc(S(=O)(=O)N(CC)CC)c2)cc1C | -1 | -4 | 1 | -3 | -146 | 0
Cc1ccccc1Cn1ccc(NC(=O)c2cnn3c(C(F)(F)F)cc(-c4ccco4)nc23)n1 | -1 | 60* | 1 | -3 | 6 | -3
O=C(CNS(=O)(=O)c1ccc([N+](=O)[O-])cc1)N/N=C/c1ccc(O)cc1O | 41 | 55* | -67 | -3 | / | 0
COc1ccc(C(=O)N(c2ccccc2)C2C=CS(=O)(=O)C2)cc1 (stereo unspecified) | -1 | 2 | 52* | -1 | 1 | 0
O=C(Nc1ccc2nc(-c3ccco3)c(-c3ccco3)nc2c1)N1CCN(c2ccccn2)CC1 | 4 | 117* | 4 | 0 | -7 | 6
COc1ccc(O)c(C=NNc2nc(Nc3ccccc3)nc(-n3nc(C)cc3C)n2)c1 | / | / | / | / | 2 | /
O=C(NN=Cc1nn(-c2ccccc2)cc1-c1ccccc1)c1ccncc1 | / | / | / | / | -43 | /
CC(=O)Nc1nc2n(n1)C(c1ccc(F)cc1)C=C(c1ccccc1)N2 (stereo unspecified) | 75* | 27 | -6 | 0 | -44 | 2
CC(/C=C/c1ccccc1)=NNC(=S)NC(C)C | / | / | / | / | 4 | /
CCC(=O)ON=C(N)c1ccc(Oc2cc(C)c(Cl)c(C)c2)c([N+](=O)[O-])c1 | / | / | / | / | 4 | /
CCN(CC)c1ccc(/C=C(\C#N)C(N)=S)cc1 | 72* | -13 | -56 | -2 | 13 | 0
O=C(Cc1n[nH]c(=O)c2ccccc12)OCc1c(Cl)cccc1Cl | -2 | 8 | -17 | 0 | 3 | 0
Cc1nc(N)sc1-c1csc(Nc2ccccc2)n1 | -2 | -4 | 79* | 0 | 2 | -2
O=C(NN=Cc1c[nH]c2ccccc12)c1ccccc1O | / | / | / | / | -10 | /
O=C(Nc1ccc(Cl)cn1)c1cccc(S(=O)(=O)N2CCCC2)c1 | 0 | -7 | 58* | 2 | 0 | 1
CSC1=NSC2=NC(=O)/C(=C\c3coc4ccccc4c3=O)C(=N)N12 | 197* | -10 | -201 | / | -12 | 1
CCOC(=O)C(=CNCC(=O)O)C(=O)OCC | 0 | 3 | 11 | -2 | -1 | 0
Nc1nonc1-n1nnc(C(=O)NN=Cc2ccc(Cl)cc2Cl)c1CN1CCOCC1 | / | / | / | / | 8 | /
CCOc1cc(-c2cn(S(=O)(=O)c3cccc4nsnc34)nc2N)cc(OCC)c1OCC | -2 | -2 | 70* | 0 | 2 | -2
SMILES | CRFBP-R2 agonist | Cardio protect | CRFBP-R2 block | beta cell repl | UCH37 inh | iPSC survival up
Cc1ccc(CNC(=O)c2ccc(N3CCC4(CC3)CC(c3cccc(Br)c3)=NO4)c(NC(=O)c3cccc(C)c3)c2)cc1 | 2 | -7 | -4 | 1 | 1 | -2
Cc1ccc(C(=O)OCc2cc(=O)n3ccsc3n2)s1 | 2 | 32 | -18 | 1 | 2 | 18*
O=[N+]([O-])c1cc(S(=O)(=O)N=C(c2ccccc2)N2CCOCC2)ccc1Cl | / | / | / | / | 0 | /
CCOCCCN(Cc1cc2cc(C)cc(C)c2[nH]c1=O)C(=O)N(CC)CC | -1 | 4 | 52* | -1 | -12 | 2
CC(=O)Nc1ccc(NC(=O)COc2ccc(-c3ccc(C#N)cc3)cc2)cc1 | 0 | 16 | 6 | 9 | / | 1
CCc1nc(Cl)c(C#N)c2c1CCCC2 | -2 | 7 | 3 | 2 | 4 | 1
CN1CCc2c(sc(NC(=O)c3ccc(S(=O)(=O)N4CCc5ccccc54)cc3)c2C(N)=O)C1 | / | / | / | -6 | 3 | /
CCn1cc(C=NNC(=O)c2ccc3c(c2)OCO3)c(C)n1 | / | / | / | / | 4 | /
